From the RNAGym collection of RNA variant scans (doi:10.1126/science.aae0568) come the findings set out here.

Sequences and labels used below:
B1: tRNA (parent)
chain: GUUCCGUUGGCGUAAUGGUAACGCGUCUCCCUCCUAAGGAGAAGACUGCGGGUUCGAGUCCCGUACGGAACG

This sample holds only a part of the variants without activity.

The data set covers variants of B1. The data set can be described thus: yeast fitness relative to wild type (ratio to wild type); higher = fitter; tRNA-Arg(CCU), competitive growth, 37 C, YPD. Summed up:
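Gene amplicons from the start population and from each of six end populations were read by 100-nucleotide paired-end sequencing. Those end populations came from pooled Saccharomyces cerevisiae strains carrying tRNA-Arg(CCU) gene variants at the native locus, competed in YPD at 37°C for 24 hours. Fitness relative to wild type was worked out from changes in genotype frequencies. Genotypes needed ≥ 100 starting reads, and estimates < 0.5 were set to 0.5.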
On to C5G A21G U32C C49G A65G, for which the yeast fitness was 0.553.
For C31G G38C A43U, the yeast fitness came to 0.538.
G12C U53A: the yeast fitness was determined as 0.594.
In the case of C4A U35C G48C C55U G56A, the yeast fitness worked out at 0.51.
On to G10A A36G, for which the yeast fitness was determined as 0.664.
Then C11A U19A A42U A45C C55U A69C, with 0.538.
On to G10A A21U C31G, for which the yeast fitness was not above 0.5.
C34U A36C U53C G67A: the yeast fitness is not above 0.5.
For the variant C34G G51A C66U, the yeast fitness worked out at 0.649.
In the case of C5U C11G C22U C30G G58C C60G, the yeast fitness was not above 0.5.
In the case of G25A G41A, the yeast fitness is 0.822.
Then A36C C66A, with not above 0.5.
With C11G C29G C33U C46A C49G the figure was 0.564; with G48A G68A, 0.998.
Consider C27U G50C, for which the yeast fitness came to 0.618.
For C30U A45U A69G, the yeast fitness was found to be 0.566.
Take U13A A20G A42G C46U: the yeast fitness was not above 0.5.
For A14U C30A A43U, the yeast fitness is not above 0.5.
Take G12C C34G: the yeast fitness stood at 0.696.
As for C31U A40U U54C, the yeast fitness is 0.541.
As for G44A G56C, the yeast fitness was determined as 0.585.
With U32A G58C C66A the figure was not above 0.5.
For the variant A14G G18A C22G C49A, the yeast fitness is not above 0.5.
Take U3C C5G G9A C11G C66U: the yeast fitness is not above 0.5.
Regarding C22G A42G C60A, the yeast fitness was not above 0.5.
Then C29G A40U G58A, with not above 0.5; and A20C A42C A45C G48A, with 0.565.
Then A20G A36C C49G U54C, with not above 0.5; and A20C C34G A69U, with 0.549; and C11U U13A G41A A45U G58U C60A, with not above 0.5.
Then G12C A20G C46G, with 0.548; and G25A U28G C33G A45C, with not above 0.5; and C4U G39U, with 0.834.
For U2C A57G, the yeast fitness was found to be 0.891.
On to C4U A15U U16A G23C A57U A69U, for which the yeast fitness was not above 0.5.
Take U2C G52C U59G: the yeast fitness was not above 0.5.
Take G17A C46U A65C: the yeast fitness was 0.658.
In the case of A14C A36G G41A G48C U59C A70C, the yeast fitness was not above 0.5.
As to C5G C34G A40G G48C G63A C66U, the yeast fitness is not above 0.5.
With G38U, the yeast fitness was determined as 1.01.
Take U8A U16A C29G A40G A42G C46G A65U: the yeast fitness is not above 0.5.
As for G25C G51A U54A, the yeast fitness was 0.507.
With U2A G6C U16C C24U C46G C49A C61U the figure was not above 0.5.
With U35A C49U U64A, the yeast fitness is not above 0.5.
As to A15C G67C, the yeast fitness was 0.684.
C29G C30G G63A: the yeast fitness came out at 0.607.
Regarding U2A A21C C29U A57C, the yeast fitness was determined as 0.583.
With U47A A65G the figure was 0.937.
C46A A70U: the yeast fitness stood at 1.04.
Then G9A G51C, with 0.539.
For the variant U26G C29A, the yeast fitness was 0.578.
As to U8G A14U G50A A57U A70G, the yeast fitness was not above 0.5.
For the variant A21G G68U, the yeast fitness turned out to be 1.07.
On to C24U U28G G48A, for which the yeast fitness was not above 0.5.
G6A C24U C31A A43C G58C U64G: the yeast fitness was not above 0.5.
For the variant U2A A15G A45U G48A C66G, the yeast fitness is not above 0.5.
Take U8G G56A: the yeast fitness worked out at 0.568.
For C4A G6A C30A A65G, the yeast fitness is not above 0.5.
As for A15G C30U A69U, the yeast fitness is 0.609.
Then C4U A14U C46U, with 0.577; and C22G C31G C62U G68C, with not above 0.5; and U3A C4U G48U, with not above 0.5.
For C30U C31U A37G A43G G52A, the yeast fitness is not above 0.5.
A21C C22G G38C C49U A57C: the yeast fitness was not above 0.5.
In the case of C4G G18C G68A, the yeast fitness was not above 0.5.
With U13G U19C C61U the figure was not above 0.5; with A15U A43U C62U, 0.611.
Consider G39A G48A A57U, for which the yeast fitness was not above 0.5.
Consider U3C C5G A20G G63C C66G, for which the yeast fitness was not above 0.5.
With U13G A40G G44C C61G the figure was not above 0.5.
Take C5G A14C C34G: the yeast fitness was not above 0.5.
For the variant C62U A65C A70C, the yeast fitness is 0.619.
Then U8A G18A G25A C33U G51A G56A, with 0.614; and U2A A15C A57U C61U, with 0.504; and A14C C34A C61U U64A A69G, with not above 0.5.
For the variant G6C C24G C34U U53C C55G C62A A70U, the yeast fitness was not above 0.5.
As for C27U C31G A40G, the yeast fitness was not above 0.5.
Regarding C22U U32C, the yeast fitness worked out at 0.902.
As for U2A C24G U28C A40U, the yeast fitness is not above 0.5.
In the case of C5U G12C U13A, the yeast fitness is not above 0.5.
Then A14C C55G G68C, with not above 0.5; and A36U C46G C62A, with not above 0.5; and A45U C55G, with 0.528.
Turning to G12A C24G A40C A42G A43C C46U G68C A69U, the yeast fitness is not above 0.5.
Regarding C4G C24U C33G A65U C66U A69C, the yeast fitness worked out at 0.584.
In the case of U8C A37G, the yeast fitness is 0.657.
Turning to C24G A37G U47C U59A G67A, the yeast fitness is not above 0.5.
C4U U8C G17C C49A: the yeast fitness is not above 0.5.
With C11U C22U U54C G56C G58A the figure was not above 0.5; with A42U C60U A70G, 0.703.
With C31G A36C G41A C49U, the yeast fitness was not above 0.5.
Consider G10A C22G G25C, for which the yeast fitness was not above 0.5.
With U8A G38C G48A the figure was not above 0.5.
As to C4G U13A G18A G52A C55G, the yeast fitness is not above 0.5.
As for G6A A43G A65U, the yeast fitness amounted to 0.604.
Regarding C4A C22A, the yeast fitness was determined as 0.706.
Regarding C4G U19C C29A C33G A45C, the yeast fitness was not above 0.5.
With G10A C33U G44C A45G G58A the figure was not above 0.5; with G10C A43C, 0.591.
As for G6A C11G A21G C27G C29U U35G A70C, the yeast fitness was not above 0.5.
Turning to C11G C24A G48C U54G C55U C66U, the yeast fitness is not above 0.5.
In the case of C22A C29U C62G, the yeast fitness was not above 0.5.
With C11U A20U C22A C66G the figure was not above 0.5; with C4U C24A A69U, 0.601.
With G12A A15G A65C, the yeast fitness is not above 0.5.
For the variant A20U G25C A65U A69C, the yeast fitness was 0.587.
U32A A65C: the yeast fitness was determined as 0.887.
For G23C U32A C61U, the yeast fitness was not above 0.5.
On to G9A C29A G56C, for which the yeast fitness was not above 0.5.
With U13C U47C, the yeast fitness was 0.905.
Regarding U19C U35G A43G, the yeast fitness worked out at 0.598.
Take A43U G56A C66G: the yeast fitness was 0.553.
As to C34A A40C U54C, the yeast fitness is not above 0.5.
Then C4U G23C A40U A42G G58C, with not above 0.5.
Turning to U26C C30G G67C, the yeast fitness was not above 0.5.
For A20U C33A C66A, the yeast fitness was not above 0.5.
With U3A G10C A57G C66U the figure was not above 0.5; with U3A A14C A20C U64A, not above 0.5; with C5A G51C G63C A65C A70U, not above 0.5.
As for C11G G23C A36U G44C G68A, the yeast fitness was determined as 0.717.
As to C33A G68C, the yeast fitness came to 0.744.
On to U3G U8C A15U G25A C49A, for which the yeast fitness was not above 0.5.
Consider C4U G17A A57U, for which the yeast fitness is not above 0.5.
In the case of U7C G9A C31G, the yeast fitness came to 0.77.
For G17A C30G A40G C60A, the yeast fitness was found to be 0.678.
Then U28C U35G A36C A65G C66A, with not above 0.5; and C11U A20U, with 0.75.
As to G6A G18C A37C C60G A65G, the yeast fitness was not above 0.5.
Regarding A14G A20C C31G A45U G48C, the yeast fitness is not above 0.5.
Then A36C C55U, with 0.675; and A15U A21C U53C G56C A65G, with 0.77; and C4U U19C A37U C62A, with not above 0.5.
For the variant C30U A57G, the yeast fitness came out at 0.709.
On to C4U U8A G25C A43U C60G, for which the yeast fitness is not above 0.5.
Regarding U7A G12A C27A, the yeast fitness is not above 0.5.
Then A42U G52A G67U, with 0.783.
Consider G12C C24G U35C, for which the yeast fitness is not above 0.5.
With C27G C62U, the yeast fitness came to 0.688.
Take C5U U8C A20G C30A C61A G67U: the yeast fitness is not above 0.5.
Then U16G C29U C46U G67C A69U, with 0.521; and G17A A69C, with 0.721.
On to C22A U32C C66U, for which the yeast fitness worked out at 0.503.
With C5U C30G A36U G51A G52A the figure was 0.524; with U13G C29U C33U G63A, not above 0.5; with A14U C33U A36U G41C, not above 0.5.
With C62U A70G the figure was 0.997; with C4A C29G G50A, not above 0.5; with C24U C27G U32C A65U, not above 0.5.
Take C5A G17A C66U: the yeast fitness is 0.587.
With U8C C29A C34G A36G A40C U47A U64C the figure was not above 0.5; with G10C A21C C29A C30G A40C, not above 0.5; with U26A A37G C66A, not above 0.5.
As for U3G C11U G67A, the yeast fitness turned out to be 0.564.
Then G12A G39C C46A, with 0.554; and C5U A14G G50C C55U A57G C66U, with not above 0.5.
On to G56C G58C, for which the yeast fitness is 0.563.
As for A20G C22G U54A, the yeast fitness is not above 0.5.
With C60A G67C, the yeast fitness amounted to 0.654.
With G10C G12A C33A U35G U47A C55A C61U, the yeast fitness was not above 0.5.
Take U19C C33G A57G C61G A69G: the yeast fitness turned out to be 0.65.
Regarding A40U A43G A57G, the yeast fitness is not above 0.5.
Turning to A45U G63C, the yeast fitness came out at 0.542.
Then C4G A40U C66G, with 0.624; and C5U C22U G52A U53C U59G C61G C62U, with not above 0.5.
With U7C G12A C31U G52A the figure was not above 0.5; with C5G G17A A40C U59C, 0.723.
Regarding C4A G9A C22A C27G, the yeast fitness was not above 0.5.
